Laboratory results reported in PubChem BioAssay.
The source made the active and inactive calls.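 The calls were made as follows, unless noted: active = viability at or below 10% of carrier control in both of two separate runs; inconclusive = viability at or below 10% in only one of the two runs; inactive = the rest.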

Key:
[1] = Her2 expression decrease, cell viability multiplex – SKBR3 breast tumor cells, AlphaScreen, ATP viability, primary screen (AID 461;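 active = Her2 level under about 52% in both replicate screens, with viability over 70% of control, limit read from the data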;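 as to Her2 level: lower value means less Her2 protein in the cells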;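 as to viability: percent of carrier control wells set as 100% viability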); settings: SKBR3 Her2 protein level, 18-24 h, measured here: SKBR3 viability, ATP luminescence, at 10 µM
[2] = molecular target: Receptor tyrosine-protein kinase erbB-2 (Homo sapiens) (UniProt P04626); test: as above; settings: 18-24 h, at 10 µM, stronger effect = lower value
[3] = reduced viability of SK-BR-3 breast cancer cells – cell-based, 24 h, human, pilot screen (AID 572); settings: SK-BR-3 viability, CellTiter-Glo luminescence, at 10 µM, stronger effect = lower value;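 also: compound exposure lasted between 18 and 24 h rather than exactly 24 h; 100% = carrier-treated control wells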
[4] = HUVEC growth inhibition – cell-based, human, primary screen (AID 575;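 active = viability at or below 30% in both replicate assays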;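 also: 100% = median of untreated cell wells with 0.1% DMSO on each plate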); settings: HUVEC proliferation, CellTiter-Glo luminescence, 72 h; at 10 µM; stronger effect = lower value
In short: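 Assay system: Primary human umbilical vein endothelial cells | Quantity: 1250 cells per well | Medium: Supplemented EBM, 2% fetal bovine serum | Detection: CellTiter-Glo luminescence measuring cellular ATP | Read-out: % viability vs DMSO wells | Plate: Collagen-coated 384-well format | Times: 72 h exposure, 37 °C, 5% CO2, 30 min RT equilibration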

[5] = H69AR cell proliferation blockers – human, duplicate replicates, primary screen (AID 580;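 active = viability at or under a set limit in both replicates, limit being median viability minus 3 SD, cut at about 48% in these data, passing the limit was not always enough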;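 also: 100% = mean luminescence of untreated wells and 0% = no signal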); settings: H69AR lung tumor cells viability, ATP luminescence, 72 h; at 10 µM; stronger effect = lower value
[6] = MRP1 drug-resistance reversers in H69AR cells – cell-based, doxorubicin co-treatment, pilot screen (AID 601;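 active = viability loss from added drug above about 55%, and viability with drug at most 40%, in both replicates, limit read from the data, passing the limit was not always enough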); settings: CellTiter-Glo, 72 h, at 10 µM; for differential viability (reversal): stronger effect = higher value
[7] = yeast transport mutant growth inhibition pilot in 384-well plates, post-Golgi transport modulator project (AID 636; in the data active = inhibition above about 31%); settings: absorbance 615 nm, about 18 h, stronger effect = higher value
[8] = growth suppression of yeast trafficking mutant, preliminary HTS, modulators of trafficking downstream of Golgi apparatus project, 1536-format plate, OD 615 nm (AID 637; in the data active = inhibition above about 30%); settings: yeast transport mutant growth, absorbance 615 nm, 18 h; stronger effect = higher value
[9] = H69AR cells + 2 uM doxorubicin, measured here: viability with 2 uM doxorubicin, stronger effect = lower value
[10] = H69AR cells, compound alone cytotoxicity

Receptor tyrosine-protein kinase erbB-2 (Homo sapiens), sequence (P04626 whole entry, looked up): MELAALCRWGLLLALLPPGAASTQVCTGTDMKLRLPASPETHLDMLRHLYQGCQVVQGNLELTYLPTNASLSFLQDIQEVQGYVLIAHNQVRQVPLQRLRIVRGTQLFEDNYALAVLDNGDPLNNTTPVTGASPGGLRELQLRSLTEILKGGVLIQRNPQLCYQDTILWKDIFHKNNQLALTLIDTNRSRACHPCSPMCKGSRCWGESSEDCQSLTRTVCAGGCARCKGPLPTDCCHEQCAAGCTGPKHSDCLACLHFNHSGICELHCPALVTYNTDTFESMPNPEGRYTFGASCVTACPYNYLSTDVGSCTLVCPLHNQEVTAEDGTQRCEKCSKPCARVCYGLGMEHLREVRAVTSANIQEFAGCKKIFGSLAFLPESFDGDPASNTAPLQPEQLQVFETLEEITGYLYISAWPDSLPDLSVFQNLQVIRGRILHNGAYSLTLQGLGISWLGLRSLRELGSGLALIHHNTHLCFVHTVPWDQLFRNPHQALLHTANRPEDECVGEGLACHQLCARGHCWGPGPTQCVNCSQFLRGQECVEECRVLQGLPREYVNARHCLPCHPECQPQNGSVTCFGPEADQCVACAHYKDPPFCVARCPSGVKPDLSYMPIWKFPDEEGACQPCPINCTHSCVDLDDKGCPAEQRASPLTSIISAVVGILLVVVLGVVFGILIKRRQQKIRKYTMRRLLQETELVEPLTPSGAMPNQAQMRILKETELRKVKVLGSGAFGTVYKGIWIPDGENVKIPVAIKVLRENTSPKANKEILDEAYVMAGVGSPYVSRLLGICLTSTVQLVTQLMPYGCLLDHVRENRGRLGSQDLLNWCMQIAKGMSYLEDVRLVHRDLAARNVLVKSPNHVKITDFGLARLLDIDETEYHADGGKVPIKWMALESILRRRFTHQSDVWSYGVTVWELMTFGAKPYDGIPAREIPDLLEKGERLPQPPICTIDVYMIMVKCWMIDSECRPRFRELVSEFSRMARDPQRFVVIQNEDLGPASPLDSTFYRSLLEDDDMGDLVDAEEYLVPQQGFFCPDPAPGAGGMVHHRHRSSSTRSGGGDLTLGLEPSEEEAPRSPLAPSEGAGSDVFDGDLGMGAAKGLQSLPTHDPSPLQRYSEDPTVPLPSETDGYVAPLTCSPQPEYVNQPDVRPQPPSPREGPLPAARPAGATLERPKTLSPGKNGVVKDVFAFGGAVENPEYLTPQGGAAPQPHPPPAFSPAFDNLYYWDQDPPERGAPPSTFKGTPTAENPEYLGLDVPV

Row | Structure (SMILES) | viability [1] [%] | Her2 level [2] | viability [3] | viability [4] | viability [5] | differential viability (reversal) ([6]; H69AR cells + 2 uM doxorubicin) | viability [6, 9] [%] | viability [6, 10] [%] | inhibition [7] | inhibition [8]
1 | CC(=O)Nc1ccc(NS(=O)(=O)c2ccc(Cl)c(C(=O)O)c2)cc1 | 106 | 108% (inactive) | 106% (inactive) | 100% (inactive) | 103% (inactive) | 9.96% (inactive) | 92.8 | 103 | -4.61% (inactive) | -3.17% (inactive)
2 | COCCN(CCOC)C(=O)c1sc2nc(-c3ccccc3)cn2c1C | 93 | 78% (inactive) | 93% (inactive) | 82.4% (inactive) | 93.1% (inactive) | 10.4% (inactive) | 82.7 | 93.1 | -3.82% (inactive) | -5% (inactive)
3 | COc1ccc(-n2c(=O)cc(N3CCN(Cc4ccccc4)CC3)[nH]c2=O)cc1 | 87 | 105% (inactive) | 87% (inactive) | 94% (inactive) | 92.7% (inactive) | -17.5% (inactive) | 110 | 92.7 | 0.26% (inactive) | -4% (inactive)
4 | CC(=O)Nc1ccc(-c2cc3ccccc3o2)cc1 | 103 | 89% (inactive) | 103% (inactive) | 82.4% (inactive) | 95.9% (inactive) | 12% (inactive) | 83.9 | 95.9 | -6.44% (inactive) | -5.08% (inactive)
5 | CCC(=O)N/C(N)=N/c1nc(C)c2cc(OC)ccc2n1 | 131 | 67.5% (inactive) | 131% (inactive) | 59.5% (inactive) | 80.7% (inactive) | -8.64% (inactive) | 89.3 | 80.7 | -0.13% (inactive) | -5.74% (inactive)
6 | O=C(NCc1ccccn1)c1ccc2nc(-c3ccco3)c(-c3ccco3)nc2c1 | 101 | 90.5% (inactive) | 101% (inactive) | 111% (inactive) | 73.8% (inactive) | -5.92% (inactive) | 79.8 | 73.8 | -5.66% (inactive) | 2.13% (inactive)
7 | CCC(C)OC(=O)c1[nH]c2c(c1C)C(=O)CC(c1ccc(N(C)C)cc1)C2 (stereo not given) | 88.5 | 73% (inactive) | 88.5% (inactive) | 57.9% (inactive) | 27.6% (active) | -47.7% (inactive) | 75.3 | 27.6 | -2.93% (inactive) | 24.8% (inactive)
8 | COc1ccc(C(=O)Nn2c(SCC(=O)NCC3CCCO3)nc3ccccc3c2=O)cc1 (stereo not given) | 92.5 | 95% (inactive) | 92.5% (inactive) | 76.8% (inactive) | 83.8% (inactive) | 9.29% (inactive) | 74.5 | 83.8 | -6.53% (inactive) | -0.81% (inactive)
9 | CCOc1ccc(C(CC(=O)O)NC(=O)c2ccco2)cc1OC (stereo not given) | 102 | 102% (inactive) | 102% (inactive) | 104% (inactive) | 94.2% (inactive) | 1.89% (inactive) | 92.3 | 94.2 | -6.76% (inactive) | -1.33% (inactive)
10 | OC1(c2cccc(C(F)(F)F)c2)CCNCC1 | 110 | 91% (inactive) | 110% (inactive) | 96.5% (inactive) | 90.8% (inactive) | 4.62% (inactive) | 86.2 | 90.8 | -8.53% (inactive) | -3.02% (inactive)
11 | CC(C)OP(=O)(c1ccc(N(C)C)cc1)C(O)c1ccccc1F (stereo not given) | 128 | 113% (inactive) | 128% (inactive) | 103% (inactive) | 106% (inactive) | 19% (inactive) | 87.5 | 106 | -4.93% (inactive) | 3.06% (inactive)
12 | Cc1ccc(C2CC(c3cccc(Br)c3)Nc3nnnn32)cc1 (stereo not given) | 92.5 | 79.5% (inactive) | 92.5% (inactive) | 56.7% (inactive) | 91.7% (inactive) | 6.65% (inactive) | 85 | 91.7 | -2.11% (inactive) | 0.16% (inactive)
13 | Cc1ccccc1N1CC(c2nc3ccccc3[nH]2)CC1=O (stereo not given) | 102 | 91.5% (inactive) | 102% (inactive) | 87.7% (inactive) | 96.1% (inactive) | -0.615% (inactive) | 96.7 | 96.1 | -0.92% (inactive) | -5.71% (inactive)
14 | O=C(COn1nnc2ccc(C(F)(F)F)cc21)Nc1nnc(-c2ccccc2)o1 | 87 | 92.5% (inactive) | 87% (inactive) | 68.2% (inactive) | 97.8% (inactive) | 15.5% (inactive) | 82.3 | 97.8 | -7.76% (inactive) | -3.27% (inactive)
15 | Oc1ccc(N2CCN(C(c3cccnc3)c3nnnn3Cc3ccccc3)CC2)cc1 (stereo not given) | 85 | 92% (inactive) | 85% (inactive) | 83.5% (inactive) | 90.2% (inactive) | -2.76% (inactive) | 92.9 | 90.2 | -4.74% (inactive) | -2% (inactive)
16 | Fc1ccc(-c2nnc(CN3CCN(c4ncc(C(F)(F)F)cc4Cl)CC3)o2)cc1 | 104 | 87% (inactive) | 104% (inactive) | 63.4% (inactive) | 90.5% (inactive) | -0.76% (inactive) | 91.3 | 90.5 | -1.43% (inactive) | 3.61% (inactive)

Row | Structure (SMILES) | viability [1] [%] | Her2 level [2] | viability [3] | viability [4] | viability [5] | differential viability (reversal) ([6]; H69AR cells + 2 uM doxorubicin) | viability [6, 9] [%] | viability [6, 10] [%] | inhibition [7] | inhibition [8]
17 | CC(C)(C)NC(=O)COC(=O)c1snc(C(=O)NC2CCCCC2)c1N | 86 | 75% (inactive) | 86% (inactive) | 51.9% (inactive) | 101% (inactive) | 12.7% (inactive) | 88.1 | 101 | -0.95% (inactive) | 1.59% (inactive)
18 | COC(=O)c1ccc(C(=O)OC)c(NC(=O)Nc2ccc3c(c2)OCO3)c1 | 86.5 | 106% (inactive) | 86.5% (inactive) | 89.1% (inactive) | 92.7% (inactive) | -2.65% (inactive) | 95.4 | 92.7 | -0.78% (inactive) | -9.67% (inactive)
19 | Nc1c(N2CCCCC2)c(=O)[nH]c(=O)n1-c1ccccc1 | 105 | 139% (inactive) | 105% (inactive) | 102% (inactive) | 109% (inactive) | 13.9% (inactive) | 95.3 | 109 | -2.86% (inactive) | -4.33% (inactive)
20 | CCSc1nnc(-c2ccc(OC)cc2)o1 | 100 | 93.5% (inactive) | 100% (inactive) | 92.7% (inactive) | 81.2% (inactive) | -10.4% (inactive) | 91.6 | 81.2 | -0.51% (inactive) | -11% (inactive)
21 | COC(=O)c1oc2ccc(OC)cc2c1N | 107 | 88% (inactive) | 107% (inactive) | 82.4% (inactive) | 100% (inactive) | 13.9% (inactive) | 86.2 | 100 | -2.53% (inactive) | -4.84% (inactive)
22 | C/C(N)=C(/C#N)C(=O)COC(=O)c1cc(S(=O)(=O)N2CCCCC2)ccc1C | 88.5 | 79.5% (inactive) | 88.5% (inactive) | 82.2% (inactive) | 95.8% (inactive) | 0.98% (inactive) | 94.8 | 95.8 | 0.38% (inactive) | -3.83% (inactive)
23 | Cc1cc(C)n(C(=O)CCCCCC(=O)n2nc(C)cc2C)n1 | 116 | 86.5% (inactive) | 116% (inactive) | 105% (inactive) | 105% (inactive) | 10.8% (inactive) | 94.5 | 105 | -9.32% (inactive) | -2.86% (inactive)
24 | CCOC(=O)c1[nH]c(C)c(C(=O)Nc2ccccc2F)c1C | 89.5 | 75.5% (inactive) | 89.5% (inactive) | 61.8% (inactive) | 16.1% (active) | -51% (inactive) | 67.1 | 16.1 | -4.47% (inactive) | 4.13% (inactive)
25 | COc1cc(OC)cc(-c2nc3nc(C)c(CCC(=O)O)c(C)n3n2)c1 | 106 | 81.5% (inactive) | 106% (inactive) | 80.1% (inactive) | 91.5% (inactive) | 7.47% (inactive) | 84 | 91.5 | -4.08% (inactive) | 0.18% (inactive)
26 | COc1c2ccoc2nc2c(OC)c(OCC(O)C(C)(C)O)ccc12 (stereo not given) | 100 | 97.5% (inactive) | 100% (inactive) | 94.4% (inactive) | 95.4% (inactive) | 2.17% (inactive) | 93.2 | 95.4 | -2.8% (inactive) | 3.39% (inactive)
27 | COc1ccc(N2C(=O)C3C4C=CC(C4)C3C2=O)nn1 (stereo not given) | 104 | 106% (inactive) | 104% (inactive) | 99.6% (inactive) | 99.2% (inactive) | 17.4% (inactive) | 81.8 | 99.2 | -0.91% (inactive) | -4.59% (inactive)
28 | COc1ccccc1-c1nc(SCc2ccccn2)n[nH]1 | 104 | 78.5% (inactive) | 104% (inactive) | 98.3% (inactive) | 97.2% (inactive) | 5.32% (inactive) | 91.9 | 97.2 | -1.89% (inactive) | -2.06% (inactive)
29 | COC(=O)c1nc(N)sc1-c1ccccc1 | 96 | 93% (inactive) | 96% (inactive) | 95.1% (inactive) | 93.3% (inactive) | 13.3% (inactive) | 80 | 93.3 | -6.13% (inactive) | 1.43% (inactive)
30 | CCCCOc1ccc(-c2nnn(C(C)(C)C(=O)OC)n2)cc1 | 96 | 107% (inactive) | 96% (inactive) | 86% (inactive) | 92.2% (inactive) | -7.05% (inactive) | 99.3 | 92.2 | -0.91% (inactive) | -4.29% (inactive)
31 | CCOC(=O)CSc1nc2cc(C(=O)N3CCC(C(N)=O)CC3)ccc2c(=O)n1-c1ccccc1 | 98 | 95% (inactive) | 98% (inactive) | 76.5% (inactive) | 100% (inactive) | 7.63% (inactive) | 92.4 | 100 | -3.95% (inactive) | -4.17% (inactive)
